# Laboratory results from publication PMC4832308 (Cancer, 2015).
# What was measured:
# [1] = urine pharmacokinetics in patients; details: human, in vivo
# pS6RP = experiment: immuno‐histochemical staining of tumor biopsies; format: in vivo, human; details: pre‐ vs on‐treatment (days 15‐22), HCC and salivary gland tumor, 30‐mg/d cohort
# How it was run: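 Optional pretreatment and on-treatment (days 15–22) tumor biopsies from 2 patients in the 30-mg/d cohort (HCC and salivary gland tumor). Paraffin-embedded sections were immunostained per antibody (pS6RP, p4EBP1, pAKT, Ki-67) or TUNEL-labelled, then scored by quantitative image analysis.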
smiles,measurement,setting,value
CO[C@H]1CC[C@H](N2C(=O)CNc3ncc(-c4ccc(C(C)(C)O)nc4)nc32)CC1 [CC‐223],fraction excreted unchanged in urine,[1],< 0.2%
same,renal clearance,[1],negligible
same,pS6RP staining in tumor biopsies,pS6RP,Significant inhibition
